Molecules are shown by their SMILES. About 3,600 (1%) of roughly 360,000 compounds were called active.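 How the source made its calls: active means activation above the mean activation of all test compounds in the run plus 3 SD (cut at about 38% in these data); inactive means the rest.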 What follows is part of a selection rich in actives, with near analogues and random picks from the rest.

Sequence of Trace amine-associated receptor 1 (Homo sapiens) (Q96RJ0 whole entry, looked up): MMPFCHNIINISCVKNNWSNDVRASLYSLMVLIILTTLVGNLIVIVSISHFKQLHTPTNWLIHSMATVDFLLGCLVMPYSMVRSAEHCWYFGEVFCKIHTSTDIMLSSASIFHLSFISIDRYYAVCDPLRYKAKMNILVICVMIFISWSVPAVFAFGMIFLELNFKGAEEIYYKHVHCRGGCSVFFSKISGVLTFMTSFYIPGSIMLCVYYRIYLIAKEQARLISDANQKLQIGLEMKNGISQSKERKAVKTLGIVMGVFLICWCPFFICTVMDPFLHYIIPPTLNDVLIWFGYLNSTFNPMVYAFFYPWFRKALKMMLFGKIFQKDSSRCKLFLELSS

This assay addresses Trace amine-associated receptor 1 (Homo sapiens) (UniProt Q96RJ0). Kind of assay: human TAAR1 agonists, primary screen, Fluo-8 calcium fluorescence, CHO RD-HGA16 cells (AID 624467). The note with it: CHO RD-HGA16 TAAR1, Fluo-8 calcium fluorescence; at 3 µM; active compounds read high; vehicle wells 0%, saturating PEA agonist 100%. Put shortly: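 test system = CHO RD-HGA16 cells carrying human TAAR1 plus Gα16 | schedule = 17-24 h seeding, 75 min 37 °C dye, 30 min RT | compound dosing = 3 µM single concentration | control set = DMSO and PEA EC100 | replicates = n 1 | signal = Fluo-8 fluorescence, 5 s baseline then 140 s kinetic read | measure = percent activation vs PEA EC100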
As to `CCCn1c(O)c(CN2CCCC(C)C2)c(C)c(C#N)c1=O` (centres undefined), the activation was 96.4% (active).
On to `O=C1NC[C@H](CCCCN2C[C@H](Cc3ccc(O)cc3)N(CC3CCCCC3)C(=O)C2=O)N(CCc2ccccc2)C1=O`, for which the activation was -0.06% (inactive).
In the case of `COC(=O)c1[nH]c2cccc(C)c2c1NC(=O)CN1CCCc2ccccc21`, the activation was 38.2% (active).
For `COc1ccc(Nc2ncc(F)c(N3CCOCC3)n2)cc1` the value was 6.99% (inactive); for `NC(=O)c1oc2ccccc2c1NC(=O)Cc1ccccc1`, 10.1% (inactive).
For `C=CCOC(=O)C1=C[C@H](c2ccc(Br)cc2)C[C@H](OCCCCO)O1` the value was 8.86% (inactive); for `Cc1[nH]nc2c1C(c1ccc(Br)cc1)NC2=O` (centres undefined), 0.5% (inactive).
For `O=C(Nc1cccc(-c2cccc(Cl)c2)c1)C1CCN(C2CCC2)CC1` the value was 45.3% (active); for `COc1cccc(-c2cc(CNC(=O)[C@@H](Cc3ccccc3)NC(=O)[C@H]3O[C@@H](n4cnc(C(N)=O)n4)[C@H](O)[C@@H]3O)no2)c1`, 2.47% (inactive); for `COc1ccc(C(CNC(=O)c2cccc(S(=O)(=O)Nc3ccccc3Cl)c2)N2CCOCC2)cc1` (centres undefined), -1.44% (inactive).
In the case of `COC(=O)C1=C(C)N(Cc2ccccc2C(F)(F)F)C(=NCC2CC2)NC1c1cccc(Cl)c1` (centres undefined), the activation is 26.6% (inactive).
For `CCC(c1nnnn1C1CCCC1)N(Cc1cccs1)Cc1cc2cccc(C)c2[nH]c1=O` (centres undefined) the value was 2.02% (inactive).
For `CCN(CC(=O)Nc1c(F)cccc1F)C(=O)c1ccc(S(=O)(=O)N2CCCCC2)cc1` the value was 8.1% (inactive); for `C/C(CC(=O)Nc1cccc(C(F)(F)F)c1)=N\NC(=O)C(=O)NCC(C)C`, 4.66% (inactive); for `COCc1nc2ccccc2n1Cc1ccccc1Br`, 12.1% (inactive).
For `O=C(COC(=O)CCc1c[nH]c2ccccc12)Nc1cccc(Cl)c1` the value was 3.56% (inactive); for `Cn1c(=O)c(=O)n(C)c2cc(S(=O)(=O)NCCc3ccccc3)ccc21`, 82.3% (active).
Take `Cc1ccc(Cn2c(C)c(C(=O)NCc3ccccc3C(F)(F)F)sc2=O)cc1`: the activation is 0.22% (inactive).
For `Cc1ccc(NC(=O)CCN2CCc3ccccc3C2)cc1` the value was 88.5% (active); for `CCN(CC)CCCC(C)n1c2nc(=O)[nH]c(=O)c-2nc2cc(Cl)ccc21` (centres undefined), 244% (active); for `CN1CCCN(C(=O)C2CCCCC2)CC1`, 1.26% (inactive).
With `COc1ccc(C2=CN(Cc3ccccc3)C(c3ccc(OC)cc3)CC2=O)cc1` (centres undefined), the activation was -1.8% (inactive).
For `Cc1ccc(C)c(CN2CCC(CNC(=O)Nc3ccc(C)c(F)c3)CC2)c1`, the activation was 2.76% (inactive).
For `O=C(COC(=O)c1ncc(Cl)c(Cl)c1Cl)NNC(=O)c1ccccc1` the value was 4.83% (inactive); for `O=C(NN=Cc1ccccc1O)NN=Cc1ccccc1O`, 43.2% (active); for `C=CCN1C(=O)N(Cc2ccccc2)c2ccccc2S1(=O)=O`, 0.49% (inactive).
For `COc1ccc(C(=O)OCC(=O)NCC2CCCO2)cc1[N+](=O)[O-]` (centres undefined) the value was -0.84% (inactive); for `C/C(=N\NC(=O)CNC(=O)C(c1ccccc1)c1ccccc1)c1ccc(C)cc1`, -0.46% (inactive); for `COc1ccc(C)cc1NC(=S)N1CCOCC1`, 0.86% (inactive).
For `O=C(Nc1ccc(S(=O)(=O)Nc2ncccn2)cc1)C12CC3CC(CC(C3)C1)C2` the value was 0.17% (inactive).
Consider `Clc1ccccc1Nc1nc(NCc2cccs2)nc2ccsc12`, for which the activation was 7.75% (inactive).
As for `CC(C)(C)NCc1cc(Br)ccc1OC1CCCC1`, the activation is 1.46% (inactive).
For `CCOC(=O)c1c(N)c(C#N)nn1-c1ccccc1C(=O)OC` the value was 1.23% (inactive).
With `Cc1cc2cc3c(N)[nH]nc3nc2cc1C`, the activation is 2.1% (inactive).
For `c1ccc2c(CCN3CCNC[C@H]3Cc3cccc4ccccc34)cccc2c1` the value was 33.5% (inactive); for `N=C1C(c2nc3ccccc3[nH]2)=C(O)CN1NC(=O)c1c[nH]c2ccccc12`, 41.7% (active).
For `O=C(NC1CCCC1)C(c1ccc(Cl)cc1)N(C(=O)c1csnn1)C1CC1` (centres undefined) the value was 2.16% (inactive); for `CC(C)(C)NC(=O)c1cccc(NC(=O)Cc2ccc(Br)cc2)c1`, 2.23% (inactive).
On to `CC(C)OC(=O)Cn1nc(C(F)(F)F)c2c1CCCC2`, for which the activation was 3.22% (inactive).
For `N#CNC1=NCN(CCc2ccccc2)CN1` the value was 63.9% (active).
For `CCOc1ccc(Br)cc1S(=O)(=O)Nc1ccc(S(=O)(=O)Nc2cc(C)on2)cc1` the value was -0.13% (inactive); for `CC1CCC2(CC1)NC(=O)N(CC(=O)c1ccc3c(c1)OCO3)C2=O` (centres undefined), 1.46% (inactive).
For `Cc1ccc(CNC(=O)Cn2cnc(S(=O)(=O)N3CCCCC3)c2)o1` the value was 1.59% (inactive).
`CCCCN1C(=O)C(C)=C(C)C1OCCc1ccc(OC)c(OC)c1` (centres undefined): the activation was 2.56% (inactive).
For `COc1cc(NS(=O)(=O)c2ccc(NC(=S)NC(=O)c3ccccc3)cc2)nc(OC)n1` the value was -5.7% (inactive); for `Cc1ccc2nc(C)c3c(c2c1)N(c1ccccc1)CC3`, 1.22% (inactive); for `O=C(/C=C/c1ccc(F)cc1)NC(=S)NNC(=O)c1cccnc1`, 39.6% (active).
Consider `COC(=O)N1Cc2ccnnc2CC1c1ccccc1Br` (centres undefined), for which the activation is 0.4% (inactive).
In the case of `O=C(CCCN=C1NS(=O)(=O)c2ccccc21)OCC(=O)c1ccc(F)c(F)c1`, the activation is 86.8% (active).
As to `O=C(Nc1nnc(COc2ccccc2)s1)Nc1ccccc1F`, the activation was -0.19% (inactive).
For `COCCCNC(=S)NC(=O)c1ccc([N+](=O)[O-])cc1` the value was 0.22% (inactive); for `CC1(c2ccc(Cl)cc2)NC(=O)N(CC(=O)c2ccc3c(c2)OCO3)C1=O` (centres undefined), 48.4% (active).
For `COC(=O)[C@]12C[C@H](CC(=O)NCCC(C)C)C(=O)N(CCc3ccc(OC)c(OC)c3)C1=C[C@H](C(C)(C)C)O[C@@H]2C` the value was -1.91% (inactive); for `O=C(NCCc1ccc(F)cc1)c1n[nH]c2ccccc12`, 1.79% (inactive).

The values above are taken from PubChem BioAssay AID624467 (The Scripps Research Institute Molecular Screening Center, 2012).
